Columns and labels:
Format in all cases: functional
[1] = system: K562; assay: Anticancer activity against human K562 cells after 48 hrs; conditions: K562, 48 h
How it was run: (§1)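 NCI Drug Evaluation Branch 60-cell-line screen across leukemia, melanoma, lung, colon, CNS, ovarian, renal, prostate and breast panels. The incubation period is 48 h. Parameters are derived from dose–response data: GI50 is the concentration giving 50% decrease in net growth, TGI is total growth inhibition, and LC50 is net 50% loss of initial cells. Values beyond the tested range are reported as greater or less than the maximum or minimum concentration.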

[2] = system: CCRF-CEM; assay: Anticancer activity against human CCRF-CEM cells after 48 hrs; how it was run: as §1
[3] = system: A549; assay: Anticancer activity against human A549 cells after 48 hrs; conditions: A549, 48 h; how it was run: as §1
[4] = system: U-251; assay: Anticancer activity against human U251 cells after 48 hrs; conditions: U-251, 48 h
How it was run: (§2)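 NCI ~60 human tumour cell line panel with a 48 h incubation. GI50 is the concentration giving a 50% fall in net growth, TGI gives total growth inhibition, and LC50 gives a net 50% loss of initial cells. An effect not reached or exceeded is reported as greater or less than the highest or lowest concentration tested.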

[5] = system: Rattus norvegicus; assay: Antiinflammatory activity in Wistar rat assessed as inhibition of carrageenan-induced hind paw edema at 20 mg/kg, po administered 30 mins before carrageenan challenge measured after 3 hrs by plethysmometer
How it was run: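 Wistar rats of either sex, 150–175 g, fasted 16 h, n = 6 per group. Compound given orally at 20 mg/kg as a suspension in 1% CMC in water (10 mL/kg); controls got vehicle only. After 30 min, 0.1 mL of 1% carrageenan in saline was injected subplantar into the left hind paw. Paw volume was measured by plethysmometer at 0, 3 and 5 h. Inhibition = (1 − Vt/Vc) × 100, reported as mean ± SEM.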

[6] = system: NCI-H23; assay: Anticancer activity against human NCI-H23 cells after 48 hrs; conditions: NCI-H23, 48 h
How it was run: (§3)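 NCI 60-line panel protocol with a 48 h incubation. Per line: GI50 = concentration giving 50% decrease in net cell growth; TGI = total growth inhibition; LC50 = net 50% loss of initial cells. When the level was not reached or was exceeded, the value is given as greater or less than the highest or lowest concentration tested.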

[7] = system: HCT-116; assay: Anticancer activity against human HCT116 cells after 48 hrs; conditions: HCT-116, 48 h; how it was run: as §1
[8] = system: SK-MEL-5; assay: Anticancer activity against human SK-MEL-5 cells after 48 hrs; conditions: SK-MEL-5, 48 h; how it was run: as §3
[9] = system: A498; assay: Anticancer activity against human A498 cells after 48 hrs; conditions: A498, 48 h; how it was run: as §1
[10] = system: COLO 205; assay: Anticancer activity against human COLO205 cells after 48 hrs; conditions: COLO 205, 48 h; how it was run: as §1
[11] = system: HCC 2998; assay: Anticancer activity against human HCC2998 cells after 48 hrs; conditions: HCC 2998, 48 h; how it was run: as §1
[12] = system: OVCAR-8; assay: Anticancer activity against human OVCAR8 cells after 48 hrs; conditions: OVCAR-8, 48 h; how it was run: as §3
[13] = system: EKVX; assay: Anticancer activity against human EKVX cells after 48 hrs; how it was run: as §1
[14] = system: SK-MEL-2; assay: Anticancer activity against human SK-MEL-2 cells after 48 hrs; conditions: SK-MEL-2, 48 h; how it was run: as §3
[15] = system: NCI-H226; assay: Anticancer activity against human NCI-H226 cells after 48 hrs; conditions: NCI-H226, 48 h; how it was run: as §3
[16] = system: UO-31; assay: Anticancer activity against human UO31 cells after 48 hrs; conditions: UO-31, 48 h, read-out: LC50 (the source's name); how it was run: as §2
[17] = system: RPMI-8226; assay: Anticancer activity against human RPMI8226 cells after 48 hrs; conditions: RPMI-8226, 48 h; how it was run: as §3
[18] = Anticancer activity against human Hs 578T cells after 48 hrs; how it was run: as §1
[19] = system: Malme-3M; assay: Anticancer activity against human MALME-3M cells after 48 hrs; how it was run: as §1
[20] = system: HT-29; assay: Anticancer activity against human HT-29 cells after 48 hrs; conditions: HT-29, 48 h; how it was run: as §1
[21] = system: OVCAR-5; assay: Anticancer activity against human OVCAR5 cells after 48 hrs; conditions: OVCAR-5, 48 h; how it was run: as §3
[22] = system: 786-0; assay: Anticancer activity against human 786-0 cells after 48 hrs; conditions: 786-0, 48 h; how it was run: as §1
[23] = system: OVCAR-3; assay: Anticancer activity against human OVCAR3 cells after 48 hrs; conditions: OVCAR-3, 48 h; how it was run: as §3
[24] = system: HL-60(TB); assay: Anticancer activity against human HL-60(TB) cells after 48 hrs; conditions: HL-60, 48 h
How it was run: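 NCI 60-cell-line panel protocol: cells exposed to compound for 48 h. Initial one-dose screen at 10⁻⁵ M. GI50 = concentration giving 50% decrease in net cell growth. TGI = concentration giving total growth inhibition. LC50 = concentration giving net 50% loss of initial cells at the end of incubation. A value not reached or exceeded is reported as greater or less than the highest or lowest concentration tested.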

[25] = system: MDA-MB-468; assay: Anticancer activity against human MDA-MB-468 cells after 48 hrs; conditions: MDA-MB-468, 48 h; how it was run: as §1
[26] = system: SNB-75; assay: Anticancer activity against human SNB75 cells after 48 hrs; conditions: SNB-75, 48 h; how it was run: as §3
[27] = system: M14; assay: Anticancer activity against human M14 cells after 48 hrs; conditions: M14, 48 h; how it was run: as §1
[28] = read-out: LC50 (the source's name)

**Q.** Which GI50 [1] does the source give for `Cc1cc(O)c(C2=NN(c3ccc(S(N)(=O)=O)cc3)C(c3ccccc3O)C2)cc1Cl` (configuration not stated) here?
**A.** 2.56 µM

**Q.** What about the LC50 (concentration killing 50% of initial cells) [1] of the same compound?
**A.** > 100 µM

**Q.** And the TGI [1]?
**A.** 14.6 µM

**Q.** What about the GI50 [2] of the same compound?
**A.** 4.17 µM

**Q.** And the LC50 (concentration causing net 50% loss of initial cells) [2]?
**A.** > 100 µM

**Q.** What about the TGI [2] of the same compound?
**A.** > 100 µM

**Q.** And the GI50 [3]?
**A.** 3.69 µM

**Q.** And the LC50 (net 50% loss of initial cells) [3]?
**A.** 60.5 µM

**Q.** What about the TGI [3] of the same compound?
**A.** 15.5 µM

**Q.** And the GI50 [4]?
**A.** 2.78 µM

**Q.** And the TGI [4]?
**A.** 7.76 µM

**Q.** And the CC50 [4, 28]?
**A.** 26.9 µM

**Q.** What about the inhibition in vivo at 20 mg/kg [5] of the same compound?
**A.** 73.6%

**Q.** What about the GI50 [6] of the same compound?
**A.** 2.09 µM

**Q.** What about the LC50 (concentration killing 50% of initial cells) [6] of the same compound?
**A.** 16 µM

**Q.** And the TGI [6]?
**A.** 5.03 µM

**Q.** What about the GI50 [7] of the same compound?
**A.** 1.66 µM

**Q.** And the TGI [7]?
**A.** 3.02 µM

**Q.** What about the CC50 [7, 28] of the same compound?
**A.** 5.5 µM

**Q.** What about the GI50 [8] of the same compound?
**A.** 5.69 µM

**Q.** And the LC50 [8]?
**A.** 42.7 µM

**Q.** And the TGI [8]?
**A.** 18.2 µM

**Q.** What about the GI50 [9] of the same compound?
**A.** 2.79 µM

**Q.** And the TGI [9]?
**A.** 14.5 µM

**Q.** What about the CC50 [9, 28] of the same compound?
**A.** 46.9 µM

**Q.** What about the GI50 [10] of the same compound?
**A.** 1.95 µM

**Q.** And the LC50 (concentration giving net 50% loss of initial cells) [10]?
**A.** 6.43 µM

**Q.** And the TGI [10]?
**A.** 3.54 µM

**Q.** And the GI50 [11]?
**A.** 2.13 µM

**Q.** And the LC50 (net 50% loss of initial cells) [11]?
**A.** 8.74 µM

**Q.** What about the TGI [11] of the same compound?
**A.** 4.31 µM

**Q.** And the GI50 [12]?
**A.** 3.89 µM

**Q.** And the TGI [12]?
**A.** 16.5 µM

**Q.** What about the CC50 [12, 28] of the same compound?
**A.** 91.8 µM

**Q.** And the GI50 [13]?
**A.** 1.99 µM

**Q.** What about the TGI [13] of the same compound?
**A.** 7.16 µM

**Q.** What about the CC50 [13, 28] of the same compound?
**A.** 39.7 µM

**Q.** What about the GI50 [14] of the same compound?
**A.** 11 µM

**Q.** What about the LC50 [14] of the same compound?
**A.** 67 µM

**Q.** And the TGI [14]?
**A.** 27.2 µM

**Q.** And the GI50 [15]?
**A.** 2.21 µM

**Q.** And the TGI [15]?
**A.** 7.55 µM

**Q.** What about the CC50 [15, 28] of the same compound?
**A.** 86.5 µM

**Q.** And the CC50 [16]?
**A.** 38.5 µM

**Q.** And the GI50 [17]?
**A.** 2.39 µM

**Q.** What about the LC50 (concentration for net 50% loss of initial cells) [17] of the same compound?
**A.** > 100 µM

**Q.** And the TGI [17]?
**A.** 15 µM

**Q.** What about the GI50 [18] of the same compound?
**A.** 4.64 µM

**Q.** What about the TGI [18] of the same compound?
**A.** 22.5 µM

**Q.** What about the CC50 [18, 28] of the same compound?
**A.** > 100 µM

**Q.** And the GI50 [19]?
**A.** 2.72 µM

**Q.** And the TGI [19]?
**A.** 7.34 µM

**Q.** And the CC50 [19, 28]?
**A.** 59.2 µM

**Q.** What about the GI50 [20] of the same compound?
**A.** 2.37 µM

**Q.** And the TGI [20]?
**A.** 5.1 µM

**Q.** What about the CC50 [20, 28] of the same compound?
**A.** 12.9 µM

**Q.** And the GI50 [21]?
**A.** 1.73 µM

**Q.** What about the LC50 [21] of the same compound?
**A.** 8.12 µM

**Q.** And the TGI [21]?
**A.** 3.75 µM

**Q.** What about the GI50 [22] of the same compound?
**A.** 2.23 µM

**Q.** What about the TGI [22] of the same compound?
**A.** 4.21 µM

**Q.** What about the CC50 [22, 28] of the same compound?
**A.** 7.94 µM

**Q.** And the GI50 [23]?
**A.** 1.81 µM

**Q.** And the LC50 (concentration giving 50% net loss of initial cells) [23]?
**A.** 11.3 µM

**Q.** And the TGI [23]?
**A.** 3.73 µM

**Q.** What about the GI50 [24] of the same compound?
**A.** 2.99 µM

**Q.** What about the LC50 [24] of the same compound?
**A.** > 100 µM

**Q.** What about the TGI [24] of the same compound?
**A.** 7.32 µM

**Q.** And the GI50 [25]?
**A.** 2.58 µM

**Q.** What about the TGI [25] of the same compound?
**A.** 7.92 µM

**Q.** And the CC50 [25, 28]?
**A.** 37.6 µM

**Q.** What about the GI50 [26] of the same compound?
**A.** 1.79 µM

**Q.** What about the TGI [26] of the same compound?
**A.** 13.6 µM

**Q.** What about the CC50 [26, 28] of the same compound?
**A.** 37.1 µM

**Q.** And the GI50 [27]?
**A.** 1.76 µM

**Q.** And the TGI [27]?
**A.** 3.4 µM

**Q.** What about the CC50 [27, 28] of the same compound?
**A.** 6.56 µM
